Source: ChEMBL document CHEMBL4359864, “The synthesis and in vitro biological evaluation of novel fluorinated tetrahydrobenzo[j]phenanthridine-7,12-diones against Mycobacterium tuberculosis” (Eur J Med Chem, 2019)

Test system: Mycobacterium tuberculosis variant bovis BCG
Assay: Antimycobacterial activity against Mycobacterium bovis BCG ATCC 35737 by resazurin dye based fluorimetric assay
Type: functional, organism-based
Outline: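 Resazurin microtiter method as for the bacterial panel. Mycobacteria grown in 7H9 with 10% OADC and 0.5% glycerol; for BCG, 0.05% Tween 80 replaced the glycerol. Cultures were sonicated and needle-passed to single cells. Incubation at 37°C, or 32°C for M. marinum. Fluorescence read at ex 550/em 590 nm; mean of triplicates.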

## O=C1C2=C(C(=O)c3c1cnc1cc(F)ccc31)C1CCC2C1 (configuration not stated)
  IC50: 17.4 µM

## COc1c(N2C[C@@H]3CCCN[C@@H]3C2)c(F)cc2c(=O)c(C(=O)O)cn(C3CC3)c12 [MOXIFLOXACIN]
  IC50: 0.03 µM

## O=C1C2=C(C(=O)c3c1cnc1c(F)cccc31)C1CCC2C1 (configuration not stated)
  IC50: 5.03 µM

## O=C1C2=C(C(=O)c3c1cnc1cc(C(F)(F)F)ccc31)C1CCC2C1 (configuration not stated)
  IC50: 15 µM

## O=C1C2=C(C(=O)c3c1cnc1ccccc31)C1CCC2C1 (configuration not stated)
  IC50: 7.9 µM

## O=C1C2=C(C(=O)c3c1cnc1ccc(C(F)(F)F)cc31)C1CCC2C1 (configuration not stated)
  IC50: 12.5 µM

## O=C1C2=C(C(=O)c3c1cnc1ccc(F)cc31)C1CCC2C1 (configuration not stated)
  IC50: 10.3 µM
